Calls of active or inactive are those of the source. The calls are words filed in the database; no cut-off is given here.
What was measured:
[1] = Cytotoxicity against human NIH-H460 cells assessed as cell viability at 50 nM after 48 hrs by MTT assay relative to control; type: functional; details: NIH-H460, 48 h
Summary of the method: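 NIH-H460 cells (RPMI 1640, 10% FBS, 1% L-glutamine, penicillin/streptomycin) were seeded at 1 × 10^4 cells/well and exposed to 50 nM for 48 h. MTT was then added at 0.5 mg/mL final in medium for 2 h in the dark at 37 °C. Formazan was dissolved in DMSO for 15 min at RT and read at 570 nm. Output was inhibitory rate (%).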

NIH-H460 [2] = assay: Induction of apoptosis in human NIH-H460 cells assessed as caspase-3 activation at 20 nM after 24 hrs by Western blotting analysis; type: functional, cell-based
[3] = Induction of apoptosis in human NIH-H460 cells at 20 nM after 36 hrs by microscopic analysis relative to control; type: functional
Summary of the method: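 NIH-H460 cells were exposed to vehicle or 20 nM in serum-free medium for up to 36 h. Detached and attached cells were pooled and stained with 50 μg/mL DAPI plus 100 μg/mL RNase A at 37 °C for 20 min. Apoptotic cells were scored by cytoplasmic shrinkage, membrane blebbing and nuclear condensation/fragmentation, and reported as % apoptotic cells.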

NIH-H460 [4] = assay: Induction of apoptosis in human NIH-H460 cells assessed as localization of Nur77 in nucleus at 20 nM after 3 hrs by immunofluorescence microscopic analysis; type: functional, cell-based
Summary of the method: (§1)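 NIH-H460 cells on slides were treated with 20 nM for 3 h, then given MitoTracker Red (25 nM) for 15 min. Cells were permeabilised with 0.01% digitonin in PBS for 30 min and blocked with 1% BSA for 30 min. Anti-Nur77 (1:200) was applied for 3 h at RT, then FITC/Cy3 anti-rabbit IgG for 1 h. DAPI marked nuclei, and images were taken by confocal microscopy.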

NIH-H460 [5] = assay: Induction of Nur77 protein expression in human NIH-H460 cells at […] by Western blotting analysis; type: functional, cell-based
Summary of the method: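 NIH-H460 cells were treated with vehicle or compound, either at 2.5–40 nM for 3 h or at 20 nM over a time course. Equal amounts of lysate were run on 8% SDS-PAGE and blotted to PVDF. Membranes were blocked in 5% milk/TBST and probed overnight at 4 °C with anti-Nur77 (1:1000). Bands were detected by ECL, with β-actin reprobe as loading control.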

NIH-H460 [6] = assay: Induction of apoptosis in human NIH-H460 cells assessed as increase in PARP cleavage at 20 nM after 24 hrs by Western blotting analysis; type: functional, cell-based
Summary of the method: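 Western blot of NIH-H460 lysates (8% SDS-PAGE, PVDF) probed overnight at 4 °C with anti-PARP (1:1000) to detect cleavage. Detection was by ECL, with β-actin reprobe as loading control. Cleavage was examined at 24 h post-treatment.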

NIH-H460 [7] = assay: Induction of apoptosis in human NIH-H460 cells assessed as localization of Nur77 in mitochondria at 20 nM after 3 hrs by immunofluorescence microscopic analysis; type: functional, cell-based; summary of the method: as §1
NIH-H460 [8] = assay: Induction of apoptosis in human NIH-H460 cells assessed as localization of Nur77 in cytoplasm at 20 nM after 3 hrs by immunofluorescence microscopic analysis; type: functional, cell-based; summary of the method: as §1

SMILES | inhibition at 0.05 µM [1] | also measured
C[C@]12CC[C@H]3[C@@H](CC[C@]4(O)C[C@@H](O)CC[C@]34CO[C@@H]3O[C@H](CO)[C@@H](O)[C@H](O)[C@H]3O)[C@@]1(O)CC[C@@H]2C1=CC(=O)OC1 | 29.4% | 
C[C@@H]1O[C@@H](O[C@H]2CC[C@]3(C=O)[C@H]4CC[C@]5(C)[C@@H](C6=CC(=O)OC6)CC[C@]5(O)[C@@H]4CC[C@]3(O)C2)[C@H](O)[C@H](O)[C@H]1O [CONVALLATOXIN] | 82.1% | 
C[C@H]1O[C@@H](O[C@H]2CC[C@]3(C=O)[C@H]4C[C@@H](O)[C@]5(C)[C@H](C6=CC(=O)OC6)CC[C@]5(O)[C@@H]4CC[C@]3(O)C2)[C@H](O)[C@H](O)[C@H]1O | 9.3% | 
C[C@H]1O[C@@H](O[C@H]2CC[C@]3(C(=O)O)[C@H]4C[C@@H](O)[C@]5(C)[C@@H](C6=CC(=O)OC6)CC[C@]5(O)[C@@H]4CC[C@]3(O)C2)[C@H](O)[C@H](O)[C@@H]1O | 7.8% | Activity (NIH-H460 [2]): inactive; Activity [3]: 3.4%; Activity (NIH-H460 [4]): Active; Activity (NIH-H460 [5]): Active
C[C@H]1O[C@@H](O[C@H]2CC[C@]3(C)[C@H]4C[C@@H](O)[C@]5(C)[C@@H](C6=CC(=O)OC6)CC[C@]5(O)[C@@H]4CC[C@]3(O)C2)[C@H](O)[C@H](O)[C@H]1O | 33.9% | 
C[C@@H]1O[C@@H](O[C@@H]2CC[C@]3(C=O)[C@H]4C[C@@H](O)[C@]5(C)[C@@H](C6=CC(=O)OC6)CC[C@]5(O)[C@@H]4CC[C@]3(O)C2)[C@H](O)[C@H](O)[C@H]1O | 6.3% | 
C[C@H]1O[C@@H](O[C@H]2CC[C@@]3(C=O)[C@H](CC[C@@H]4[C@@H]3C[C@@H](O)[C@]3(C)[C@@H](C5=CC(=O)OC5)CC[C@]43O)C2)[C@H](O)[C@H](O)[C@H]1O | 82.3% | 
C[C@@H]1C[C@@H](O)[C@@H](O)[C@H](O[C@H]2CC[C@]3(C=O)[C@H]4C[C@@H](O)[C@]5(C)[C@@H](C6=CC(=O)OC6)CC[C@]5(O)[C@@H]4CC[C@]3(O)C2)O1 | 81.6% | 
C[C@@H]1O[C@H](O[C@H]2CC[C@]3(C=O)[C@H]4C[C@@H](O)[C@]5(C)[C@@H](C6=CC(=O)OC6)CC[C@]5(O)[C@@H]4CC[C@]3(O)C2)[C@H](O)[C@H](O)[C@H]1O | 81.4% | 
C[C@@H]1O[C@H](O[C@@H]2CC[C@]3(C=O)[C@H]4CC[C@]5(C)[C@@H](C6=CC(=O)OC6)CC[C@]5(O)[C@@H]4CC[C@]3(O)C2)[C@H](O)[C@H](O)[C@H]1O [ANTIAROSIDE C] | 18.9% | 
C[C@]12CC[C@H]3[C@@H](CC[C@]4(O)C[C@@H](O)CC[C@]34C(=O)O[C@@H]3O[C@H](CO)[C@@H](O)[C@H](O)[C@H]3O)[C@@]1(O)CC[C@@H]2C1=CC(=O)OC1 | 11.1% | Activity (NIH-H460 [2]): inactive; Activity [3]: 6.8%; Activity (NIH-H460 [4]): Active; Activity (NIH-H460 [5]): Active
C[C@H]1O[C@@H](O[C@H]2CC[C@]3(CO)[C@H]4CC[C@]5(C)[C@@H](C6=CC(=O)OC6)CC[C@]5(O)[C@@H]4CC[C@]3(O)C2)[C@H](O)[C@H](O)[C@H]1O [DEGLUCOCHEIROTOXOL] | 67.9% | 
C[C@@H]1O[C@@H](O[C@H]2CC[C@]3(CO)[C@H]4C[C@@H](O)[C@]5(C)[C@@H](C6=CC(=O)OC6)CC[C@]5(O)[C@@H]4CC[C@]3(O)C2)[C@H](O)[C@H](O)[C@H]1O | 60.2% | 
C[C@@H]1O[C@@H](O[C@H]2CC[C@]3(C=O)[C@H]4C[C@@H](O)[C@]5(C)[C@H](C6=CC(=O)OC6)CC[C@]5(O)[C@@H]4CC[C@]3(O)C2)[C@H](O)[C@H](O)[C@H]1O | 6.2% | 
C[C@@H]1O[C@@H](O[C@H]2CC[C@]3(C)[C@H]4C[C@@H](O)[C@]5(C)[C@@H](C6=CC(=O)OC6)CC[C@]5(O)[C@@H]4CC[C@]3(O)C2)[C@H](O)[C@H](O)[C@H]1O [ANTIOSIDE] | 75.7% | 
C[C@H]1O[C@H](O[C@H]2CC[C@]3(C=O)[C@H]4C[C@@H](O)[C@]5(C)[C@@H](C6=CC(=O)OC6)CC[C@]5(O)[C@@H]4CC[C@]3(O)C2)[C@H](O)[C@H](O)[C@@H]1O [ANTIALLOSIDE] | 70.7% | 

SMILES | inhibition at 0.05 µM [1] | also measured
C[C@H]1O[C@H](O[C@H]2CC[C@]3(C=O)[C@H]4C[C@@H](O)[C@]5(C)[C@@H](C6=CC(=O)OC6)CC[C@]5(O)[C@@H]4CC[C@]3(O)C2)[C@H](O)[C@H](O)[C@H]1O | 45% | 
C[C@H]1O[C@@H](O[C@H]2CC[C@]3(C=O)[C@H]4CC[C@]5(C)[C@@H](C6=CC(=O)OC6)CC[C@]5(O)[C@@H]4CC[C@]3(O)C2)[C@H](O)[C@H](O)[C@H]1O [DESGLUCOCHEIROTOXIN] | 76.9% | 
C[C@H]1O[C@@H](O[C@@H]2CC[C@]3(C=O)[C@H]4C[C@@H](O)[C@]5(C)[C@@H](C6=CC(=O)OC6)CC[C@]5(O)[C@@H]4CC[C@]3(O)C2)[C@H](O)[C@H](O)[C@H]1O | 3.2% | 
C[C@H]1O[C@@H](O[C@H]2CC[C@@]3(CO)[C@H](CC[C@@H]4[C@@H]3C[C@@H](O)[C@]3(C)[C@@H](C5=CC(=O)OC5)CC[C@]43O)C2)[C@H](O)[C@H](O)[C@H]1O | 63.8% | 
C[C@@H]1O[C@@H](O[C@H]2CC[C@]3(C=O)[C@H]4C[C@H](O)[C@]5(C)[C@@H](C6=CC(=O)OC6)CC[C@]5(O)[C@@H]4CC[C@]3(O)C2)[C@H](O)[C@H](O)[C@H]1O | 82.8% | 
C[C@H]1O[C@@H](O[C@@H]2CC[C@]3(C=O)[C@H]4C[C@@H](O)[C@]5(C)[C@@H](C6=CC(=O)OC6)CC[C@]5(O)[C@@H]4CC[C@]3(O)C2)[C@H](O)[C@H](O)[C@@H]1O | 6.9% | 
C[C@@H]1O[C@@H](O[C@H]2CC[C@@]3(C=O)[C@H](CC[C@@H]4[C@@H]3C[C@@H](O)[C@]3(C)[C@@H](C5=CC(=O)OC5)CC[C@]43O)C2)[C@H](O)[C@H](O)[C@H]1O | 81.9% | 
C[C@H]1O[C@@H](O[C@H]2CC[C@]3(C)[C@H]4C[C@@H](O)[C@]5(C)[C@@H](C6=CC(=O)OC6)CC[C@]5(O)[C@@H]4CC[C@]3(O)C2)[C@H](O)[C@H](O)[C@@H]1O [ANTIOGOSIDE] | 34.3% | 
CO[C@H]1[C@@H](O[C@H]2CC[C@]3(C=O)[C@H]4C[C@@H](O)[C@]5(C)[C@@H](C6=CC(=O)OC6)CC[C@]5(O)[C@@H]4CC[C@]3(O)C2)O[C@H](C)[C@@H](O)[C@@H]1O [TOXICARIOSIDE B] | 71.4% | 
C[C@@H]1O[C@H](O[C@H]2CC[C@]3(CO)[C@H]4CC[C@]5(C)[C@@H](C6=CC(=O)OC6)CC[C@]5(O)[C@@H]4CC[C@]3(O)C2)[C@H](O)[C@H](O)[C@H]1O [CONVALLATOXOL] | 80.7% | 
C[C@H]1O[C@@H](O[C@H]2CC[C@]3(CO)[C@H]4C[C@@H](O)[C@]5(C)[C@@H](C6=CC(=O)OC6)CC[C@]5(O)[C@@H]4CC[C@]3(O)C2)[C@H](O)[C@H](O)[C@H]1O | 64.2% | 
C[C@@H]1O[C@@H](O[C@H]2CC[C@@]3(CO)[C@H](CC[C@@H]4[C@@H]3CC[C@]3(C)[C@@H](C5=CC(=O)OC5)CC[C@]43O)C2)[C@H](O)[C@H](O)[C@H]1O | 82.4% | 
C[C@H]1O[C@@H](O[C@@H]2CC[C@]3(C=O)[C@H]4CC[C@]5(C)[C@@H](C6=CC(=O)OC6)CC[C@]5(O)[C@@H]4CC[C@]3(O)C2)[C@H](O)[C@H](O)[C@H]1O | 6.8% | 
CO[C@H]1[C@@H](O[C@H]2CC[C@]3(C=O)[C@H]4CC[C@]5(C)[C@@H](C6=CC(=O)OC6)CC[C@]5(O)[C@@H]4CC[C@]3(O)C2)O[C@H](C)[C@@H](O)[C@H]1O [STROPHATHOJAVOSIDE] | 65% | 
C[C@H]1O[C@@H](O[C@H]2CC[C@]3(C=O)[C@H]4C[C@@H](O)[C@]5(C)[C@@H](C6=CC(=O)OC6)CC[C@]5(O)[C@@H]4CC[C@]3(O)C2)[C@H](O)[C@H](O)[C@@H]1O | 78.9% | Activity (NIH-H460 [6]): Active; Activity (NIH-H460 [2]): Active; Activity (NIH-H460 [7]): Active; Activity (NIH-H460 [8]): Active; Activity [3]: 22.3%; Activity (NIH-H460 [4]): Active; Activity (NIH-H460 [5]): Active
